Measured values as given in ChEMBL document CHEMBL1764970, “New glucocerebrosidase inhibitors by exploration of chemical diversity of N-substituted aminocyclitols using click chemistry and in situ screening” (J Med Chem, 2011).
The source made the active and inactive calls. The calls are words filed in the database; no cut-off is given here.

How the values were obtained:
[1] = biological target: T1, Lysosomal acid glucosylceramidase (Homo sapiens) (UniProt P04062); assay: Thermal stabilization of recombinant glucocerebrosidase assessed as enzyme activity at 150 uM at 48 degC after 60 mins
T1 sequence (whole entry): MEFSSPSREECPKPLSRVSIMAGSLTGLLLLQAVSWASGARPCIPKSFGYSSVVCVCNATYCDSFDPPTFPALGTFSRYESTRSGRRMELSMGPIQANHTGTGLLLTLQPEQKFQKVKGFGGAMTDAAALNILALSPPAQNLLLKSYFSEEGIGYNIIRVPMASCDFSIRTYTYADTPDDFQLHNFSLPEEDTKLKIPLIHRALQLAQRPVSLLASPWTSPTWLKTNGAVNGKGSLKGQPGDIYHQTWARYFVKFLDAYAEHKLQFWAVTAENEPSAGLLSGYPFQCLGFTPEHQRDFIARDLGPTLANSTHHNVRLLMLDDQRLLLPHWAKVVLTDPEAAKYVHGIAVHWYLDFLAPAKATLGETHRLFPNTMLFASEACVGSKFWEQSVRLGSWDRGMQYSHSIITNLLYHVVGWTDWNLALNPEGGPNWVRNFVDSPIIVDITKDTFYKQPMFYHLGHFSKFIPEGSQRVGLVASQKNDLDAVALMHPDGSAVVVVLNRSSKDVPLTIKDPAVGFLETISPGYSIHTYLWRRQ
How it was run: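 GCase (2 mg/mL) heated at 48 °C, pH 7.4, with water (control) or compound at 10–150 μM final, for 20, 40 or 60 min. Then acetate-phosphate pH 5.0 and 4 mM 4-methylumbelliferyl β-D-glucoside in McIlvaine pH 5.2 added, 10 min at 37 °C. Stopped with glycine pH 10.6, 4-methylumbelliferone measured. Activity relative to identical assay at 37 °C. SR = relative activity with vs without inhibitor.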

[2] = biological target: T2, Lysosomal acid glucosylceramidase (Homo sapiens, UniProt P04062); assay: Competitive inhibition of recombinant glucocerebrosidase
T2 sequence (P04062 whole entry): T1 sequence (whole entry)

[3] = biological target: T3, Beta-galactosidase (Bos taurus, UniProt Q58D55); assay: Inhibition of bovine liver beta-galactosidase
T3 sequence (Q58D55 whole entry): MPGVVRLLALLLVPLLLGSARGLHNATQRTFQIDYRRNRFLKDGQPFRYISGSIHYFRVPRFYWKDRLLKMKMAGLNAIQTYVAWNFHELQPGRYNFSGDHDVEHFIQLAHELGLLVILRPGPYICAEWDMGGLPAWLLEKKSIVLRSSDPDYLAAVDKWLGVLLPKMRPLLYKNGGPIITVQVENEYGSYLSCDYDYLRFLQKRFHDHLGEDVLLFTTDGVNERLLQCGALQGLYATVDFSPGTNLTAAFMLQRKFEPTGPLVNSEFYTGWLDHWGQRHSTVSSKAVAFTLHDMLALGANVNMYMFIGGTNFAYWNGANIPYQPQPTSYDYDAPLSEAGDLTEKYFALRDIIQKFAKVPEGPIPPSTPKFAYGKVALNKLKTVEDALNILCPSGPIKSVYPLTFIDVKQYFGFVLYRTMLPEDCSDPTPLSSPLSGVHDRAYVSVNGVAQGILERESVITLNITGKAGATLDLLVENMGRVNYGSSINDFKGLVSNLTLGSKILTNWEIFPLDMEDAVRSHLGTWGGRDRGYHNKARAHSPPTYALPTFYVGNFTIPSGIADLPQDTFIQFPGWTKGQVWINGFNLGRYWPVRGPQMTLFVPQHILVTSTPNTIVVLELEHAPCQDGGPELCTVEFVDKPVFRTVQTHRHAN

[4] = biological target: T1, Lysosomal acid glucosylceramidase (Homo sapiens); assay: Enzyme stabilization ratio of recombinant glucocerebrosidase activity at 48 degC to at 37 degC at 100 uM after 60 mins
[5] = biological target: T2, Lysosomal acid glucosylceramidase; assay: Inhibition of recombinant glucocerebrosidase in McIlvaine buffer at pH 7.4 after 10 mins by fluorometric analysis
[6] = biological target: T2, Lysosomal acid glucosylceramidase; assay: Inhibition of recombinant glucocerebrosidase in McIlvaine buffer at pH 5.2 after 10 mins by fluorometric analysis
How it was run: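 Imiglucerase in McIlvaine buffer pH 5.2 containing 0.2% (w/v) sodium taurocholate and 0.1% (v/v) Triton X-100. Enzyme pre-incubated 30 min at 37 °C with inhibitor. Then 4 mM 4-methylumbelliferyl β-D-glucopyranoside (substrate solution), 10 min at 37 °C. Stop with 100 mM glycine/NaOH pH 10.6, fluorescence ex 355/em 460 nm. IC50 from % activity vs log[I], at least five concentrations.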

[7] = Cytotoxicity against human wild type fibroblasts at up to 300 uM after 24 hrs by MTT assay; assay type: cell-based; details: fibroblast
[8] = biological target: Alpha-galactosidase (Coffea arabica, UniProt Q42656); assay: Inhibition of alpha-galactosidase from coffee beans
Chain of Alpha-galactosidase (Q42656 whole entry): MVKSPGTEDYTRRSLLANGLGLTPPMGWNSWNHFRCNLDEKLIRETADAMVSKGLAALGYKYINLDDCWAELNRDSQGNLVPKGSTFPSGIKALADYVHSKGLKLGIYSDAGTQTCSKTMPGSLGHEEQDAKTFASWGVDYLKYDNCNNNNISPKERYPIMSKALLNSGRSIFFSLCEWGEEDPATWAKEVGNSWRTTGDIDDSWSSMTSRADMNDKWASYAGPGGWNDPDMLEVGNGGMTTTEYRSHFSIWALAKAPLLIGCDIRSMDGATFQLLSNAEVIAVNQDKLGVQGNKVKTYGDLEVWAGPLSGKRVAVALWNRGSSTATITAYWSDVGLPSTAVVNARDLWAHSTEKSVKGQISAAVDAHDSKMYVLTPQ

[9] = biological target: T4, Ceramide glucosyltransferase (Homo sapiens) (UniProt Q16739); assay: Inhibition of glucosylceramide synthase in human A549 cells at 250 uM after 35 mins by fluorometric analysis; assay type: cell-based
T4 sequence (whole entry): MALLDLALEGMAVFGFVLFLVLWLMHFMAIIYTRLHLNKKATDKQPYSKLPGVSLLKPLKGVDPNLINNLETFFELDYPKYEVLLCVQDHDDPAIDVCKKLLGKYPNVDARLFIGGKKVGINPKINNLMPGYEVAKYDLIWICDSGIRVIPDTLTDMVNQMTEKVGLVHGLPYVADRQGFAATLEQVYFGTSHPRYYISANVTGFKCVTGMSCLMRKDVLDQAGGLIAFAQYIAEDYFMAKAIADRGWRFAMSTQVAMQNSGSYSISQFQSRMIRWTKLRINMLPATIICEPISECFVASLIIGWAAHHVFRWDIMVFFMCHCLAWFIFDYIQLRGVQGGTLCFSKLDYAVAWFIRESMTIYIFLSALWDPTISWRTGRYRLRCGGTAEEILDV

[10] = biological target: Oligo-1,6-glucosidase IMA1 (Saccharomyces cerevisiae S288c, UniProt P53051); assay: Inhibition of yeast alpha-glucosidase
Chain of Oligo-1,6-glucosidase IMA1 (P53051 whole entry): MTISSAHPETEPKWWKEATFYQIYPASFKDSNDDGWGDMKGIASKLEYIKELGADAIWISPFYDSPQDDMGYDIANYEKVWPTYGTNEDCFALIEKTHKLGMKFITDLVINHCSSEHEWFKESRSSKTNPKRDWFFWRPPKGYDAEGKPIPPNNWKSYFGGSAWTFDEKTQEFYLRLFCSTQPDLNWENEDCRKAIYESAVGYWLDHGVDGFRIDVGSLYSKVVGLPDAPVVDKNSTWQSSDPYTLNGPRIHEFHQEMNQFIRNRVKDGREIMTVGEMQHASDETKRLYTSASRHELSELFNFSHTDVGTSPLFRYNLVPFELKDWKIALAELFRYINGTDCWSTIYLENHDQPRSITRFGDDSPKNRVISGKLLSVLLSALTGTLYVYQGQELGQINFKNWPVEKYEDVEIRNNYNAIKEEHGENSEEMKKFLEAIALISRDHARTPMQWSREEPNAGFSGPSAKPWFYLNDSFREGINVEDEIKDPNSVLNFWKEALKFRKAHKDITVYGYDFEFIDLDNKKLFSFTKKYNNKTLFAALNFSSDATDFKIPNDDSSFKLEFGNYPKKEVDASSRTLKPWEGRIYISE

[11] = biological target: T1, Lysosomal acid glucosylceramidase (Homo sapiens); assay: Inhibition of glucocerebrosidase in human intact fibroblasts at 50 uM after 24 hrs by fluorometric analysis
How it was run: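 Fibroblasts grown in MEM with 15% inactivated FCS, 37 °C, 5% CO2, passages 14–30. Plated in DMEM with aminocyclitol (50 μM final, from DMSO) for 24 h, washed with PBS. GCase assayed with 1 h incubation at 37 °C, stopped with 100 mM glycine-NaOH pH 10.6, fluorescence 355/460 nm. Untreated and treated cells in quadruplicate.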

[12] = biological target: Probable alpha-glucosidase Os06g0675700 (Oryza sativa Japonica Group, UniProt Q653V7); assay: Inhibition of rice alpha-glucosidase
Chain of Probable alpha-glucosidase Os06g0675700 (Q653V7 whole entry): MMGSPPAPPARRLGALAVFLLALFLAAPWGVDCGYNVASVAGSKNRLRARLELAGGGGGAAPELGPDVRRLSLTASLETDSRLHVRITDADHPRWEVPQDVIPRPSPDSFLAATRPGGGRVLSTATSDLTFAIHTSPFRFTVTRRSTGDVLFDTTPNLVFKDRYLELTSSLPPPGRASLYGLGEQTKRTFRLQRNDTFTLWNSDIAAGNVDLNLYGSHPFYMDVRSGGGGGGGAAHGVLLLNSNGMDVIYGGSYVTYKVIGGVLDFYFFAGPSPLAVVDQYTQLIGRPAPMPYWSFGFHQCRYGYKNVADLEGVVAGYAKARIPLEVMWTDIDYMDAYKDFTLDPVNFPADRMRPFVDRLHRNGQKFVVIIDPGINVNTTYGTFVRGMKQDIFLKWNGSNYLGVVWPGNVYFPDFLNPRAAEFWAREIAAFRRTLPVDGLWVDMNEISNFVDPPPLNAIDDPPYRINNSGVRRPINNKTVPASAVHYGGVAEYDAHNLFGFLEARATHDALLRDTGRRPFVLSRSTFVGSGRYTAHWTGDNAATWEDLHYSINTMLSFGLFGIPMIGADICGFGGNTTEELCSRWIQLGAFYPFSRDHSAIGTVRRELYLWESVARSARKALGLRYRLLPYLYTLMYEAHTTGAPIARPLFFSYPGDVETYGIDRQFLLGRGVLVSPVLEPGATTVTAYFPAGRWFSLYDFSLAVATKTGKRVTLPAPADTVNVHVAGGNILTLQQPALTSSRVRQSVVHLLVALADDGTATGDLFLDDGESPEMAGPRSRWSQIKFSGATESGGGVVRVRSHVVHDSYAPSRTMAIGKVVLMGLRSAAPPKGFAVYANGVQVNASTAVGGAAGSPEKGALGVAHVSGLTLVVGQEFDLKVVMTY

SMILES | IC50 [3] [µM] | IC50 [6] [µM] | Activity [7] | IC50 [8] [µM] | IC50 [10] [µM] | IC50 [12] [µM] | also measured
O[C@@H]1[C@@H](O)[C@H](O)[C@@H](NCc2cn(CCC(c3ccccc3)c3ccccc3)nn2)[C@H](O)[C@H]1O | > 100 | 1.5 | Non-toxic | > 100 | > 100 | > 100 | Activity [1]: inactive; Ki [2]: 0.77 µM; Ratio [4]: 0.5; IC50 [5]: 1.8 µM; inhibition [9]: 18%; inhibition [11]: 73%
CCCCCCCCCCN[C@H]1[C@H](O)[C@@H](O)[C@H](O)[C@@H](O)[C@@H]1O | > 100 |  | Non-toxic | > 100 | > 100 | > 100 | Ratio [4]: 4.9
CCCCc1ncc(Cn2cc(CN[C@H]3[C@H](O)[C@@H](O)[C@H](O)[C@@H](O)[C@@H]3O)nn2)[nH]1 |  | 237 |  |  |  |  | 
O[C@@H]1[C@@H](O)[C@H](O)[C@@H](NCc2cn(C3CSCCCSC3)nn2)[C@H](O)[C@H]1O |  | 35.9 |  |  |  |  | 
CCCCCCCCn1cc(CN[C@H]2[C@H](O)[C@@H](O)[C@H](O)[C@@H](O)[C@@H]2O)nn1 | > 100 | 2.25 | Non-toxic | > 100 | > 100 | > 100 | 
CCCCOCCCOCCCn1cc(CN[C@H]2[C@H](O)[C@@H](O)[C@H](O)[C@@H](O)[C@@H]2O)nn1 |  | 181 |  |  |  |  | 
CCCCCCCCCCn1cc(CN[C@H]2[C@H](O)[C@@H](O)[C@H](O)[C@@H](O)[C@@H]2O)nn1 | > 100 | 0.15 | Non-toxic | > 100 | > 100 | > 100 | 
O[C@@H]1[C@@H](O)[C@H](O)[C@@H](NCc2cn(Cc3cc4nsnc4cc3Cl)nn2)[C@H](O)[C@H]1O |  | 17.3 |  |  |  |  | 
O[C@@H]1[C@@H](O)[C@H](O)[C@@H](NCc2cn(CCCCC3CCCCC3)nn2)[C@H](O)[C@H]1O | > 100 | 1.5 | Non-toxic | > 100 | > 100 | > 100 | Ki [2]: 0.29 µM; Ratio [4]: 7.5; IC50 [5]: 0.3 µM; inhibition [9]: 8%; inhibition [11]: 30%
O[C@@H]1[C@@H](O)[C@H](O)[C@@H](NCc2cn(CCCCCOCc3ccccc3)nn2)[C@H](O)[C@H]1O |  | 10 |  |  |  |  | 
OCCCCCCCCCCn1cc(CN[C@H]2[C@H](O)[C@@H](O)[C@H](O)[C@@H](O)[C@@H]2O)nn1 | 43 | 2.19 | Non-toxic | > 100 | > 100 | > 100 | Ki [2]: 0.89 µM; Ratio [4]: 6.9; IC50 [5]: 1.3 µM; inhibition [9]: 28%; inhibition [11]: 28%
OCCCCCCCn1cc(CN[C@H]2[C@H](O)[C@@H](O)[C@H](O)[C@@H](O)[C@@H]2O)nn1 |  | 5.8 |  |  |  |  | 
CN1CCN(Cc2cccc(Cn3cc(CN[C@H]4[C@H](O)[C@@H](O)[C@H](O)[C@@H](O)[C@@H]4O)nn3)c2)CC1 |  | 66.5 |  |  |  |  | 
O[C@@H]1[C@@H](O)[C@H](O)[C@@H](NCc2cn(CCCC3CCCCC3)nn2)[C@H](O)[C@H]1O |  | 4.32 |  |  |  |  | 
O[C@@H]1[C@@H](O)[C@H](O)[C@@H](NCc2cn(Cc3cccc(I)c3)nn2)[C@H](O)[C@H]1O |  | 10.3 |  |  |  |  | 
CCCCCCCCCN1C[C@H](O)[C@@H](O)[C@H](O)[C@H]1CO | > 100 |  | Non-toxic | > 100 | > 100 | > 100 | 
O[C@@H]1[C@@H](O)[C@H](O)[C@@H](NCc2cn(CCCc3nc4ccc(C(F)(F)F)cc4[nH]3)nn2)[C@H](O)[C@H]1O |  | 12.2 |  |  |  |  | 
CC(C)(C)OCCCOCCCn1cc(CN[C@H]2[C@H](O)[C@@H](O)[C@H](O)[C@@H](O)[C@@H]2O)nn1 |  | 325 |  |  |  |  | 
CSCCCn1cc(CN[C@H]2[C@H](O)[C@@H](O)[C@H](O)[C@@H](O)[C@@H]2O)nn1 |  | 44.5 |  |  |  |  | 
O[C@@H]1[C@@H](O)[C@H](O)[C@@H](NCc2cn(Cc3ccc(CN4CCCCC4)cc3)nn2)[C@H](O)[C@H]1O |  | 30.9 |  |  |  |  | 
Cn1nnc2ccc(Cn3cc(CN[C@H]4[C@H](O)[C@@H](O)[C@H](O)[C@@H](O)[C@@H]4O)nn3)cc21 |  | 114 |  |  |  |  | 
O[C@@H]1[C@@H](O)[C@H](O)[C@@H](NCc2cn(CC34CC5CC(CC(C5)C3)C4)nn2)[C@H](O)[C@H]1O | > 100 | 2.2 | Non-toxic | > 100 | > 100 | > 100 | Activity [1]: inactive; Ki [2]: 1.05 µM; Ratio [4]: 0.7; IC50 [5]: 1.9 µM; inhibition [9]: 32%; inhibition [11]: 63%
COCCCOCCCOCCCn1cc(CN[C@H]2[C@H](O)[C@@H](O)[C@H](O)[C@@H](O)[C@@H]2O)nn1 |  | 453 |  |  |  |  | 
CCCCCCCCCCCn1cc(CN[C@H]2[C@H](O)[C@@H](O)[C@H](O)[C@@H](O)[C@@H]2O)nn1 | > 100 | 0.06 | Non-toxic | > 100 | > 100 | > 100 | Ki [2]: 0.05 µM; Ratio [4]: 30.5; IC50 [5]: 0.1 µM; inhibition [9]: 29%; inhibition [11]: 97%
CC(C)(CO)Cn1cc(CN[C@H]2[C@H](O)[C@@H](O)[C@H](O)[C@@H](O)[C@@H]2O)nn1 |  | 134 |  |  |  |  | 
COCCCOCCCn1cc(CN[C@H]2[C@H](O)[C@@H](O)[C@H](O)[C@@H](O)[C@@H]2O)nn1 |  | 466 |  |  |  |  | 
O[C@@H]1[C@@H](O)[C@H](O)[C@@H](NCc2cn(Cc3cc(OCc4ccccc4)cc(OCc4ccccc4)c3)nn2)[C@H](O)[C@H]1O | > 100 | 0.05 | Non-toxic | > 100 | > 100 | > 100 | Ki [2]: 0.05 µM; Ratio [4]: 31.2; IC50 [5]: 0.06 µM; inhibition [9]: 9%; inhibition [11]: 93%
